Activity calls are given as the source filed them. No cut-off for these calls is given here.
Assays:
MDA-MB-231 [1] = test: Upregulation of cleaved caspase-3 expression in human MDA-MB-231 cells at 5 to 7.5 uM after 24 hrs by Western blot analysis; type: functional, cell-based
Method in brief: (§1)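 MDA-MB-231 cells treated 24 h, then lysed in RIPA buffer. 40 μg protein run on 10–15% SDS–PAGE and transferred to PVDF. Blocked in 5% milk, probed overnight at 4 °C with primary antibodies (phospho- and total ERK1/2, JNK, p38, cleaved caspase-3), then HRP secondary. ECL detection with β-actin as loading control. Blots representative of three experiments.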

MDA-MB-231 [2] = test: Downregulation of Bcl-2 expression in human MDA-MB-231 cells at 5 to 7.5 uM after 24 hrs by Western blot analysis; type: functional, cell-based
Method in brief: (§2)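 Cells were treated for 24 h. Lysates were made in RIPA buffer, and 40 μg protein was resolved on 10–15% SDS-PAGE and transferred to PVDF. Membranes were blocked with 5% milk and probed overnight at 4 °C with primary antibodies, then HRP secondaries. Detection was by ECL with β-actin as loading control. Blots represent three independent experiments.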

MDA-MB-231 [3] = test: Downregulation of Bcl-XL expression in human MDA-MB-231 cells at 5 to 7.5 uM after 24 hrs by Western blot analysis; type: functional, cell-based; method in brief: as §2
MDA-MB-231 [4] = test: Downregulation of survivin expression in human MDA-MB-231 cells at 5 to 7.5 uM after 24 hrs by Western blot analysis; type: functional, cell-based; method in brief: as §2
MDA-MB-231 [5] = test: Induction of apoptosis in human MDA-MB-231 cells assessed as PARP cleavage at 5 to 7.5 uM after 24 hrs by Western blot analysis; type: functional, cell-based; method in brief: as §2
MDA-MB-231 [6] = test: Downregulation of cyclin B expression in human MDA-MB-231 cells at 5 to 7.5 uM after 24 hrs by Western blot analysis; type: functional, cell-based; method in brief: as §2
MDA-MB-231 [7] = test: Downregulation of CDC25C expression in human MDA-MB-231 cells at 5 to 7.5 uM after 24 hrs by Western blot analysis; type: functional, cell-based; method in brief: as §2
MDA-MB-231 [8] = test: Downregulation of CDK1 expression in human MDA-MB-231 cells at 5 to 7.5 uM after 24 hrs by Western blot analysis; type: functional, cell-based; method in brief: as §2
MDA-MB-231 [9] = test: Antimigratory activity against human MDA-MB-231 cells at 2.5 to 5 uM after 12 to 24 hrs by wound healing assay; type: functional, cell-based
Method in brief: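 2 × 10⁵ cells were plated in six-well plates and scratched with a 200 μL tip. Debris was removed, then cells were treated (0, 1, 2.5, 5, 7.5 μM; or 0–5 μM). The wound was photographed at 0, 12 and 24 h under 100× phase contrast. Area was measured as percent wound closure versus control. Three independent experiments, mean ± SEM.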

MDA-MB-231 [10] = test: Antiinvasive activity against human MDA-MB-231 cells at 1 uM after 48 hrs by transwell assay; type: functional, cell-based
Method in brief: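 Matrigel (growth factor reduced, diluted in serum-free medium) coated on 8 μm pore polycarbonate transwell membranes, set 2 h at 37 °C. 30 000 cells/well seeded in RPMI-1640 with 1% FBS plus compound; lower chamber had 10% FBS as chemoattractant. After 48 h, non-invaded cells were swabbed off and invaded cells were methanol-fixed and stained with 0.1% crystal violet. At least 10 random fields were counted and expressed versus control.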

[11] = target: 72 kDa type IV collagenase (Homo sapiens) (UniProt P08253); test: Inhibition of MMP-2 in human MDA-MB-231 cells at 1 to 5 uM after 24 hrs by gelatin zymographic method; type: cell-based
Chain of 72 kDa type IV collagenase (Homo sapiens) (P08253 110-660 limits assumed): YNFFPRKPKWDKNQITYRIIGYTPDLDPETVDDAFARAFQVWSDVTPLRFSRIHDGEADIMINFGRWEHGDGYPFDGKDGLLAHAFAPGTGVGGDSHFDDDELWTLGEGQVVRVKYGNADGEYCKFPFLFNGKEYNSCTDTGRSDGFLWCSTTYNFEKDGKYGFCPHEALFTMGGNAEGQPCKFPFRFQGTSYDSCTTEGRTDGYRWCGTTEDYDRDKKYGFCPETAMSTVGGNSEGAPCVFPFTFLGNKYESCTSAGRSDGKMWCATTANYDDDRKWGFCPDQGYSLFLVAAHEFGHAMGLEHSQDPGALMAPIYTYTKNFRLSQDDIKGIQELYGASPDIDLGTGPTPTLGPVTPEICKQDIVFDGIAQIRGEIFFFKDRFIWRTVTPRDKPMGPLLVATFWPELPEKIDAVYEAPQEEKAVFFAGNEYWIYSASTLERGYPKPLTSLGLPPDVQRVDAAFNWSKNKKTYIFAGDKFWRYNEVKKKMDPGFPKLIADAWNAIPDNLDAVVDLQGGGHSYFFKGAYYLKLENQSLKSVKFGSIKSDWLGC
Method in brief: (§3)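 MDA-MB-231 cells, 1 × 10⁵ per well, treated 24 h with 0, 1, 2.5, 5 or 7.5 μM. Conditioned medium centrifuged and equal protein loaded on 8% SDS–PAGE containing 0.1% gelatin, run at 80 V. Triton X-100 washes, then developed 20 h at 37 °C in Tris-HCl pH 7.5 with NaCl, CaCl₂ and ZnCl₂. Coomassie stain, then destain.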

[12] = target: Matrix metalloproteinase-9 (Homo sapiens) (UniProt P14780); test: Inhibition of MMP-9 in human MDA-MB-231 cells at 1 to 5 uM after 24 hrs by gelatin zymographic method; type: cell-based; method in brief: as §3
Chain of Matrix metalloproteinase-9 (Homo sapiens) (P14780 whole entry): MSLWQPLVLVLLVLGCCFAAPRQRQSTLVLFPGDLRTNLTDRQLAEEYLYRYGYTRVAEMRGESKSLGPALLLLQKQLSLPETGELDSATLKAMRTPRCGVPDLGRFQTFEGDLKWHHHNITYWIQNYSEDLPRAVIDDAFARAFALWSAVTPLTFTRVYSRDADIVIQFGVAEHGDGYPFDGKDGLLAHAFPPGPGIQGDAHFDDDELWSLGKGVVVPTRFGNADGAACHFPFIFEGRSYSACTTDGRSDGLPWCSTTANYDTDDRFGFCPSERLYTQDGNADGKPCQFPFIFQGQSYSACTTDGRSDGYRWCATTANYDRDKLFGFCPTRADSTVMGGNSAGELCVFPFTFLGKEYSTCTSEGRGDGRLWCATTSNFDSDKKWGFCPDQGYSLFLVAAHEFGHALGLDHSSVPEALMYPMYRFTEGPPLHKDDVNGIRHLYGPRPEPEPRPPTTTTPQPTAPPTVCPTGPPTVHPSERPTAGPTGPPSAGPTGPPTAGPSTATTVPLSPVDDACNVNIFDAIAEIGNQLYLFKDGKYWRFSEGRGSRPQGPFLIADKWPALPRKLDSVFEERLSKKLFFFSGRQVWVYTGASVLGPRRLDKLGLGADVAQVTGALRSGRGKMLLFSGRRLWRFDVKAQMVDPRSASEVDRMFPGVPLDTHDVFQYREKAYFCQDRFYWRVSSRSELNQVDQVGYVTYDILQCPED

[13] = target: Mitogen-activated protein kinase; ERK1/ERK2 (Homo sapiens) (UniProt P27361+P28482); test: Inhibition of ERK1/2 phosphorylation in human MDA-MB-231 cells at 5 to 7.5 uM after 24 hrs by Western blot analysis; type: cell-based; method in brief: as §1
Chain of Mitogen-activated protein kinase; ERK1/ERK2 (Homo sapiens) (P27361 whole entry, looked up): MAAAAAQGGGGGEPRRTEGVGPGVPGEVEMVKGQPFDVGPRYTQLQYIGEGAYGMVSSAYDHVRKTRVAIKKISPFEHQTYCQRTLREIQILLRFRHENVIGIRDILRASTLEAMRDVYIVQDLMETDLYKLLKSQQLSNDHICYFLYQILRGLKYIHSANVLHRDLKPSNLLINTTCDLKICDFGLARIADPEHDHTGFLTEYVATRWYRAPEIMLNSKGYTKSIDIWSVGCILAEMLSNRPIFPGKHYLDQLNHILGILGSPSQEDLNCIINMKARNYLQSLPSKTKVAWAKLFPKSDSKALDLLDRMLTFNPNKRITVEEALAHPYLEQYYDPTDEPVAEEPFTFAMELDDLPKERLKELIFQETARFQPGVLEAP
Chain of Mitogen-activated protein kinase; ERK1/ERK2 (Homo sapiens) (P28482 whole entry, looked up): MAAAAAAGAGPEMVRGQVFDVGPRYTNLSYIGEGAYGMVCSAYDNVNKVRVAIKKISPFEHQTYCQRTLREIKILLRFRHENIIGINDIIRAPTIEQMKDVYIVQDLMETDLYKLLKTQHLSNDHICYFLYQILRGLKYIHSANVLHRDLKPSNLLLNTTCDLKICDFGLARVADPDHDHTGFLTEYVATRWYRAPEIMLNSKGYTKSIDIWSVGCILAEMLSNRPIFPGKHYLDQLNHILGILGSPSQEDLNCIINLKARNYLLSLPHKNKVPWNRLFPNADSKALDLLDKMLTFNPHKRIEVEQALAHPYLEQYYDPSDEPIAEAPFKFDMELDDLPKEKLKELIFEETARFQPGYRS

[14] = target: c-Jun N-terminal kinase, JNK (Homo sapiens) (UniProt P45983+P53779+P45984); test: Inhibition of SAPK/JNK phosphorylation in human MDA-MB-231 cells at 5 to 7.5 uM after 24 hrs by Western blot analysis; type: cell-based; method in brief: as §1
[15] = target: MAP kinase p38 (Homo sapiens) (UniProt O15264+Q15759+Q16539+P53778); test: Induction of p38 MAPK phosphorylation in human MDA-MB-231 cells at 5 to 7.5 uM after 24 hrs by Western blot analysis; type: cell-based; method in brief: as §1
Albumin [16] = target: T1, Albumin (Homo sapiens, UniProt P02768); test: Binding affinity to human serum albumin at 2 to 50 uM at pH 7.4 by spectroscopic analysis; type: ADME; details: isolated protein, pH 7.4, 50 µM
T1 sequence (P02768 whole entry): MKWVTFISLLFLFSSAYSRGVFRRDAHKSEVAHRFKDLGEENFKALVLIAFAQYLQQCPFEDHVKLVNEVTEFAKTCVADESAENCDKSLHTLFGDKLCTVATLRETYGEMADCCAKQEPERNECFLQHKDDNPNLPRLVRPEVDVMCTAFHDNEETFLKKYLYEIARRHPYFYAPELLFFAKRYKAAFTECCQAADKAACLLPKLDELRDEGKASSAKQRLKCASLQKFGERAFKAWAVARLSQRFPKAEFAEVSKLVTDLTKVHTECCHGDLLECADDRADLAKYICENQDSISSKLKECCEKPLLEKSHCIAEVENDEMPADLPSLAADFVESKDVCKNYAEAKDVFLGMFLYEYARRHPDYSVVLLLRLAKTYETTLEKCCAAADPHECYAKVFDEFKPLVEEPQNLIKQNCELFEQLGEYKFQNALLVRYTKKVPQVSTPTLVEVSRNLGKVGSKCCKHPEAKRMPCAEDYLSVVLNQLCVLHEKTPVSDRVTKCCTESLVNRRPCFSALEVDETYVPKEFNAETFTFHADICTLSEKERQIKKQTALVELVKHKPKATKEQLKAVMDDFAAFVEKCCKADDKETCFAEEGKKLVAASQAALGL
Method in brief: (§4)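 Fatty-acid-free HSA (10 μM) in 0.05 M phosphate buffer pH 7.4 was titrated with compound from 0 to 50 μM. Trp emission was excited at 295 nm and quenching was monitored. Data were fitted to the Stern–Volmer equation and a modified log[(F₀−F)/F] versus log[Q] plot, giving Kb and n from intercept and slope.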

Albumin [17] = target: T1, Albumin; test: Binding affinity to human serum albumin at 2 to 50 uM at pH 7.4 by fluorescence spectra analysis; type: ADME; details: isolated protein, pH 7.4, 50 µM; method in brief: as §4
Albumin [18] = target: T1, Albumin; test: Binding affinity to human serum albumin at 283 K at pH 7.4 by fluorescence spectra analysis; type: ADME; details: isolated protein
Method in brief: (§5)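 Steady-state Trp fluorescence quenching of HSA (10 μM, 0.05 M phosphate pH 7.4, excitation 295 nm) by increasing compound was run at each of three temperatures. F₀/F was fitted to the Stern–Volmer equation for KSV. Binding constant Kb and n came from the modified equation log[(F₀−F)/F] = log Kb + n log[Q].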

Albumin [19] = target: T1, Albumin; test: Binding affinity to human serum albumin at 293 K at pH 7.4 by fluorescence spectra analysis; type: ADME; details: isolated protein; method in brief: as §5
Albumin [20] = target: T1, Albumin; test: Binding affinity to human serum albumin at 303 K at pH 7.4 by fluorescence spectra analysis; type: ADME; details: isolated protein; method in brief: as §5
Albumin [21] = target: T1, Albumin; test: Binding affinity to human serum albumin assessed as change in secondary structure up to 40 uM at pH 7.4 by circular dichroism spectra analysis; type: ADME; details: isolated protein

inhibition [11]: Active
inhibition [12]: Active
inhibition [13]: Active
inhibition [14]: Active
Activity [15]: Active
Activity (Albumin [16]): Active
Activity (Albumin [17]): Active
Kb (Albumin [18]): 9.77 ×10⁴ L/mol
Kb (Albumin [19]): 8.91 ×10⁴ L/mol
Kb (Albumin [20]): 7.94 ×10⁴ L/mol
Activity (Albumin [21]): Not Active
SMILES: COC(=O)c1cc2c3ccccc3[nH]c2c2cn(-c3ccc(F)cc3Cl)c[n+]12.[Cl-]
Activity (MDA-MB-231 [1]): Active
Activity (MDA-MB-231 [2]): Active
Activity (MDA-MB-231 [3]): Active
Activity (MDA-MB-231 [4]): Active
Activity (MDA-MB-231 [5]): Active
Activity (MDA-MB-231 [6]): Active
Activity (MDA-MB-231 [7]): Active
Activity (MDA-MB-231 [8]): Active
Activity (MDA-MB-231 [9]): Active
Activity (MDA-MB-231 [10]): Active

Reference: ChEMBL document CHEMBL3425411, “Synthesis of β-Carboline-Based N-Heterocyclic Carbenes and Their Antiproliferative and Antimetastatic Activities against Human Breast Cancer Cells” (J Med Chem, 2015)
